# Measured values from ChEMBL document CHEMBL3297654, “Synthesis, antimicrobial and cytotoxic activities, and structure-activity relationships of gypsogenin derivatives against human cancer cells” (Eur J Med Chem, 2014).
# Active and inactive are the calls of the source. The rule behind the calls is not given here.
# What was measured:
# [1] = tested on: Proteus vulgaris; experiment: Antimicrobial activity against Proteus vulgaris ATCC 33420 assessed as zone of inhibition at 10 mg by disk diffusion test; type: functional, organism-based
# [2] = tested on: Bacillus thuringiensis; experiment: Antimicrobial activity against Bacillus thuringiensis assessed as zone of inhibition at 10 mg for 24 hrs at 30 degC by disk diffusion test; type: functional, organism-based
# Procedure, shortened: (§1)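 Well diffusion on Mueller Hinton agar per NCCLS disc susceptibility tests. DMSO stocks were 1000 µg/mL. Bacterial broth cultures (18–24 h) were adjusted to 0.5 McFarland, about 1×10^8 cells/mL. A 6 mm well received 30 µL compound. Incubation was 24 h at 30 °C, and zone diameters were read in mm. B. thuringiensis was a fecal clinical isolate grown in nutrient broth.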
# [3] = tested on: Bacillus subtilis; experiment: Antimicrobial activity against Bacillus subtilis ATCC 6633 assessed as zone of inhibition at 10 mg by disk diffusion test; type: functional, organism-based
# [4] = tested on: Escherichia coli; experiment: Antimicrobial activity against Escherichia coli ATCC 25922 assessed as zone of inhibition at 10 mg for 24 hrs at 37 degC by disk diffusion test; type: functional, organism-based
# [5] = tested on: Bacillus cereus; experiment: Antimicrobial activity against Bacillus cereus ATCC 11778 assessed as zone of inhibition at 10 mg for 24 hrs at 30 degC by disk diffusion test; type: functional, organism-based; procedure, shortened: as §1
# [6] = tested on: Klebsiella pneumoniae; experiment: Antimicrobial activity against Klebsiella pneumoniae ATCC 13882 assessed as zone of inhibition at 10 mg for 24 hrs at 37 degC by disk diffusion test; type: functional, organism-based
# Procedure, shortened: (§2)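 Agar well diffusion following NCCLS disc susceptibility guidance. Compounds were held as 1000 µg/mL stocks in DMSO. Broth cultures (18–24 h) were adjusted to 0.5 McFarland (1×10^8 cells/mL) and spread on Mueller Hinton agar. A 6 mm well was cut and filled with 30 µL compound. Plates were incubated 24 h at 37 °C, and the inhibition zone diameter was measured in mm.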
# [7] = tested on: Pseudomonas aeruginosa; experiment: Antimicrobial activity against Pseudomonas aeruginosa ATCC 35032 assessed as zone of inhibition at 10 mg for 24 hrs at 37 degC by disk diffusion test; type: functional, organism-based; procedure, shortened: as §2
# [8] = tested on: Enterococcus faecalis; experiment: Antimicrobial activity against Enterococcus faecalis ATCC 29212 assessed as zone of inhibition at 10 mg for 24 hrs at 37 degC by disk diffusion test; type: functional; details: ATCC 29212, 24 h, read-out: DIZ; procedure, shortened: as §2
compound,measurement,setting,value
CC1(C)S[C@@H]2[C@H](NC(=O)[C@H](N)c3ccccc3)C(=O)N2[C@H]1C(=O)O [AMPICILLIN],diameter of the inhibition zone (DIZ),[1],inactive
same,diameter of the inhibition zone (DIZ),[2],inactive
same,diameter of the inhibition zone (DIZ),[3],inactive
same,diameter of the inhibition zone (DIZ),[4],inactive
same,diameter of the inhibition zone (DIZ),[5],inactive
same,diameter of the inhibition zone (DIZ),[6],inactive
same,diameter of the inhibition zone (DIZ),[7],inactive
same,zone of inhibition at 10000 µg/disc,[8],14 mm
